Results on eight compounds are retold here after ChEMBL document CHEMBL1921791, “Arylsulfonamidopiperidone derivatives as a novel class of factor Xa inhibitors” (Bioorg Med Chem Lett, 2011).

Data set [1] can be described thus: Permeability from apical to basolateral side of human Caco2 cells at 3 uM. The format is ADME, cell-based. The conditions noted are these: Caco-2, read-out: permeability. The method in brief:
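Caco-2 monolayers: apical-to-basolateral permeability was measured at pH 6.5 and reported in nm/s.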

A short description of data set [2]: Half life in human liver microsomes at 0.5 uM at pH 7.4 in presence of NADPH. It counts as ADME, Microsome. The method in brief:
(§1)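 Liver microsomal stability was measured with 0.5 µM compound and 1.0 mg/mL microsomal protein, in 1.0 mM NADPH, 100 mM NaPi and 5.0 mM MgCl₂, at pH 7.4 and 37 °C. Half-life was determined.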

Data set [3] can be described thus: Half life in cynomolgus monkey liver microsomes at 0.5 uM at pH 7.4 in presence of NADPH. It counts as ADME, Macaca fascicularis, Microsome. The gist of the method:
as §1

A short description of data set [4]: Half life in rat liver microsomes at 0.5 uM at pH 7.4 in presence of NADPH. It counts as ADME, Microsome. The gist of the method: as §1
Data set [5] in a line: Half life in dog liver microsomes at 0.5 uM at pH 7.4 in presence of NADPH. The format is ADME, Canis lupus familiaris, Microsome. The method in brief: as §1
The nature of data set [6]: Half life in mouse liver microsomes at 0.5 uM at pH 7.4 in presence of NADPH. It counts as ADME, Microsome. The method in brief:
as §1

As to `O=C(CN1CCC[C@H](NS(=O)(=O)c2ccc3cc(Cl)ccc3c2)C1=O)N1CC2CNCC(C2)C1`, the Papp A→B at 3 µM in data set [1] is less than 1.5 ×10⁻⁶ cm/s.

Turning to `O=C(CN1CCC[C@H](NS(=O)(=O)c2ccc3cc(Cl)ccc3c2)C1=O)N1C[C@@H]2C[C@H](C1)c1cccc(=O)n1C2`, the Papp A→B at 3 µM in data set [1] was 2.5 ×10⁻⁶ cm/s. Further, the half-life at 0.5 µM in data set [2], in data set [3], in data set [4], in data set [5] and in data set [6] was less than 2 min throughout.

On to `CC(=O)N1CC2CC(C1)CN(C(=O)CN1CCC[C@H](NS(=O)(=O)c3ccc4cc(Cl)ccc4c3)C1=O)C2`, for which, in data set [1], the Papp A→B at 3 µM amounted to 7.3 ×10⁻⁶ cm/s. Also, the half-life at 0.5 µM in data set [2], in data set [3], in data set [4], in data set [5] and in data set [6] was less than 2 min throughout.

For `NC(=O)N1CC2CC(C1)CN(C(=O)CN1CCC[C@H](NS(=O)(=O)c3ccc4cc(Cl)ccc4c3)C1=O)C2`, in data set [1], the Papp A→B at 3 µM was less than 1.5 ×10⁻⁶ cm/s.

`NC(=O)C(=O)N1CC2CC(CN(C(=O)CN3CCC[C@H](NS(=O)(=O)c4ccc5cc(Cl)ccc5c4)C3=O)C2)C1`: the Papp A→B at 3 µM in data set [1] was less than 1.5 ×10⁻⁶ cm/s.

`CS(=O)(=O)N1CC2CC(CN(C(=O)CN3CCC[C@H](NS(=O)(=O)c4ccc5cc(Cl)ccc5c4)C3=O)C2)C1`: in data set [1], the Papp A→B at 3 µM is less than 1.5 ×10⁻⁶ cm/s.

For `O=C(CN1CCC[C@H](NS(=O)(=O)c2ccc3cc(Cl)ccc3c2)C1=O)N1CC2CC(C1)CN(C(=O)C1CCNCC1)C2`, in data set [1], the Papp A→B at 3 µM was less than 1.5 ×10⁻⁶ cm/s.

As for `Nc1[nH]ncc1C(=O)N1CC2CC(CN(C(=O)CN3CCC[C@H](NS(=O)(=O)c4ccc5cc(Cl)ccc5c4)C3=O)C2)C1`, the Papp A→B at 3 µM in data set [1] is less than 1.5 ×10⁻⁶ cm/s.
